# From ChEMBL document CHEMBL3862036, “Biphenyl Pyridazinone Derivatives as Inhaled PDE4 Inhibitors: Structural Biology and Structure-Activity Relationships” (J Med Chem, 2016)
# How the values were obtained:
# [1] = Inhibition of PDE4 in PBMC (unknown origin) assessed as reduction in LPS-induced TNFalpha production incubated for 24 hrs by ELISA; details: Homo sapiens
# Adenosine receptor A1 = molecular target: T1, Adenosine receptor A1 (Homo sapiens, UniProt P30542); assay: Antagonist activity at adenosine A1 receptor (unknown origin)
# T1 sequence (P30542 whole entry): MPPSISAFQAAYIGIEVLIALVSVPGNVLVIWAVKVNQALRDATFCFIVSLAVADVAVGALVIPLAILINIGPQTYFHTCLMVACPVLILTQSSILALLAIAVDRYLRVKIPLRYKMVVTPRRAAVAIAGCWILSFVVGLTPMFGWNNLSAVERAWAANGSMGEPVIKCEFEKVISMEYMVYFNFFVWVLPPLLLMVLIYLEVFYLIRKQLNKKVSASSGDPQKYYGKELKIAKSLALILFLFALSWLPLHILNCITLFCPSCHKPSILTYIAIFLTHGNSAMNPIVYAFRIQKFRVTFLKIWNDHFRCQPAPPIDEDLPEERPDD
# Adenosine receptor A2b = molecular target: T2, Adenosine receptor A2b (Homo sapiens, UniProt P29275); assay: Antagonist activity at adenosine A2b receptor (unknown origin)
# T2 sequence (P29275 whole entry): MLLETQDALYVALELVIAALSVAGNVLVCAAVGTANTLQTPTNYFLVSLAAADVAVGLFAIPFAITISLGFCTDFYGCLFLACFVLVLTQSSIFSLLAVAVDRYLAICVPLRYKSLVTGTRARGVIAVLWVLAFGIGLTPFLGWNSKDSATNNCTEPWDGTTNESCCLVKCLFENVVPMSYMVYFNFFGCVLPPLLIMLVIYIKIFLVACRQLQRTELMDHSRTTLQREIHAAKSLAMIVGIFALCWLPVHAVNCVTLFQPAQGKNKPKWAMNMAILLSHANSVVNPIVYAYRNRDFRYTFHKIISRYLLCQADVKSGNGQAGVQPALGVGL
# Adenosine receptor A2a = Adenosine receptor A2a (Homo sapiens, UniProt P29274); assay: Antagonist activity at adenosine A2a receptor (unknown origin)
# Adenosine receptor A2a, sequence (P29274 whole entry): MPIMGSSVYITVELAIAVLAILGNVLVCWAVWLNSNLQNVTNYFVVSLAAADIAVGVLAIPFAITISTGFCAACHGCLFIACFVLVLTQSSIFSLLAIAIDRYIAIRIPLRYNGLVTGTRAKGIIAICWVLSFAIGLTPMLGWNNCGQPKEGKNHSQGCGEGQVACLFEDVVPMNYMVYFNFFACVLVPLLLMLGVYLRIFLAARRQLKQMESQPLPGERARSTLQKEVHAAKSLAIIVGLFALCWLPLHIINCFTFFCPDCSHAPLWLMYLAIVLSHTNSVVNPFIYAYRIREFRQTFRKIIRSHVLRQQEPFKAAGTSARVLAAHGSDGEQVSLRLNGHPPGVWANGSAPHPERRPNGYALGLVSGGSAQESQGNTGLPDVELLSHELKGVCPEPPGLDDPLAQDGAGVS
# [2] = Inhibition of PDE4 in human whole blood assessed as reduction in LPS-induced TNFalpha production incubated for 24 hrs by ELISA; format: tissue-based
# Summary of the method: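 Human whole blood was preincubated with LPS (final 1 μg/mL) for 10 min at 37 °C with rocking. 200 μL was added to wells holding increasing inhibitor concentrations in 100% DMSO. Plates were incubated 24 h at 37 °C under agitation, then placed on ice, diluted with PBS and centrifuged at 800g, 4 °C, for 15 min before TNF-α measurement.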
# [3] = Drug metabolism in human liver S9 fraction assessed as glucuronidation in presence of PAPS and UDPGA incubated for 20 mins; format: ADME, subcellular; details: read-out: Drug metabolism
# Rattus norvegicus [4] = assay: Anti-inflammatory activity in Sprague-Dawley rat assessed as inhibition of LPS-induced neutrophilia at 25 ug/kg, it administered as suspension with Penn-Century micro-sprayer aerosolizer dosed 1 hrs before LPS challenge and measured 5 hrs post dose; format: functional; details: inhaled or nasal
# Summary of the method: (§1)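 Suspensions in PBS/0.2% Tween 80 were homogenized, with lower doses made by 1:10 dilutions. 0.2 mL was given intratracheally by MicroSprayer to isoflurane-anesthetized fasted male Sprague-Dawley rats (230–280 g). At 1 or 18 h, rats received nebulized LPS (30 mL of a 1:100 PBS dilution of 100 mg/10 mL stock) over 40 min. Four hours later, BAL neutrophils were counted by flow cytometry.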
# Rattus norvegicus [5] = assay: Anti-inflammatory activity in Sprague-Dawley rat assessed as inhibition of LPS-induced neutrophilia at 1000 ug/kg, it administered as suspension with Penn-Century micro-sprayer aerosolizer dosed 18 hrs before LPS challenge and measured 22 hrs post dose; format: functional; details: inhaled or nasal; summary of the method: as §1
# Rattus norvegicus [6] = assay: Anti-inflammatory activity in Sprague-Dawley rat assessed as inhibition of LPS-induced neutrophilia at 100 ug/kg, it administered as suspension with Penn-Century micro-sprayer aerosolizer dosed 1 hrs before LPS challenge and measured 5 hrs post dose; format: functional; details: inhaled or nasal; summary of the method: as §1
# Rattus norvegicus [7] = assay: Anti-inflammatory activity in Sprague-Dawley rat assessed as inhibition of LPS-induced neutrophilia at 10 to 1000 ug/kg, it administered as suspension with Penn-Century micro-sprayer aerosolizer dosed 1 hrs before LPS challenge and measured 5 hrs post dose; format: functional; details: inhaled or nasal; summary of the method: as §1
# Rattus norvegicus [8] = assay: Anti-inflammatory activity in Sprague-Dawley rat assessed as inhibition of LPS-induced neutrophilia at 1000 ug/kg, it administered as dry powder with lactose carrier through Penn-Century insufflator dosed 18 hrs before LPS challenge and measured 22 hrs post dose; format: functional
# Summary of the method: (§2)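 Compounds were micronized, comixed with lactose, and 5 mg of the mixture was insufflated intratracheally into isoflurane-anesthetized fasted male Sprague-Dawley rats (230–280 g). LPS aerosol (30 mL of a 1:100 PBS dilution of 100 mg/10 mL stock) was nebulized for 40 min at 1 or 18 h post-dose. BAL was taken 4 h later and neutrophils counted by flow cytometry. Controls: lactose alone, lactose+LPS, fluticasone (10% in lactose).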
# Rattus norvegicus [9] = assay: Anti-inflammatory activity in Sprague-Dawley rat assessed as inhibition of LPS-induced neutrophilia at 1000 ug/kg, it administered as dry powder with lactose carrier through Penn-Century insufflator dosed 1 hrs before LPS challenge and measured 5 hrs post dose; format: functional; summary of the method: as §2
# Rattus norvegicus [10] = assay: Anti-inflammatory activity in Sprague-Dawley rat assessed as inhibition of LPS-induced neutrophilia at 300 ug/kg, it administered as suspension with Penn-Century micro-sprayer aerosolizer dosed 18 hrs before LPS challenge and measured 22 hrs post dose; format: functional; details: inhaled or nasal; summary of the method: as §1
# Rattus norvegicus [11] = assay: Anti-inflammatory activity in Sprague-Dawley rat assessed as inhibition of LPS-induced neutrophilia at 1000 ug/kg, it administered as suspension with Penn-Century micro-sprayer aerosolizer dosed 1 hrs before LPS challenge and measured 5 hrs post dose; format: functional; details: inhaled or nasal; summary of the method: as §1
SMILES,IC50 [1],IC50 (Adenosine receptor A1),IC50 (Adenosine receptor A2b),IC50 (Adenosine receptor A2a),IC50 [2],metabolised at 20 min [3],also measured
CCn1nc(-c2cccc(-c3ccccc3C(=O)O)c2)cc(NC(=O)Nc2c(Cl)cncc2Cl)c1=O,0.0103 µM,,,,,,
CCn1nc(-c2cccc(-c3cccc(CC(=O)NCCCCCCCN(C)CCO)c3)c2)cc(NC(=O)Nc2c(Cl)cncc2Cl)c1=O,0.0049 µM,0.028 µM,0.459 µM,0.059 µM,0.525 µM,,
CCn1nc(-c2cccc(-c3cncc(C(=O)O)c3)c2)cc(NC(=O)Nc2c(Cl)cncc2Cl)c1=O,0.0116 µM,,,,,35%,
CCn1nc(-c2cccc(-c3cc(C(=O)NCCO)cc(C(=O)NCCN4CCCCC4)c3)c2)cc(NC(=O)Nc2c(Cl)cncc2Cl)c1=O,0.00031 µM,> 1 µM,> 0.268 µM,> 1 µM,,,inhibition in vivo at 0.025 mg/kg (Rattus norvegicus [4]): 33%
CCn1nc(-c2cccc(-c3ccccc3O)c2)cc(NC(=O)Nc2c(Cl)cncc2Cl)c1=O,0.0014 µM,,,,0.075 µM,1.7%,
CCn1nc(-c2cccc(-c3cccc(C(=O)NCCCCCCCN(C)CCO)c3)c2)cc(NC(=O)Nc2c(Cl)cncc2Cl)c1=O,0.00024 µM,0.013 µM,0.206 µM,0.041 µM,0.057 µM,,inhibition in vivo at 1 mg/kg (Rattus norvegicus [5]): 27%; inhibition in vivo at 0.1 mg/kg (Rattus norvegicus [6]): 79%
CCn1nc(-c2cccc(-c3cc(F)ccc3O)c2)cc(NC(=O)Nc2c(Cl)cncc2Cl)c1=O,0.00088 µM,,,,0.207 µM,8%,inhibition in vivo at 1 mg/kg (Rattus norvegicus [5]): 14%; ED50 (Rattus norvegicus [7]): 0.101 mg/kg; inhibition in vivo at 1 mg/kg (Rattus norvegicus [8]): 0%; inhibition in vivo at 1 mg/kg (Rattus norvegicus [9]): 51%
CCn1nc(-c2ccccc2)c(C(C)=O)c(Nc2ccc(C(=O)O)cc2)c1=O,0.021 µM,,,,,,
CCn1nc(-c2cccc(-c3ccc(O)cc3F)c2)cc(NC(=O)Nc2c(Cl)cncc2Cl)c1=O,0.0029 µM,,,,0.154 µM,27%,
CCn1nc(-c2cccc(-c3ccc(F)c(C(=O)O)c3)c2)cc(NC(=O)Nc2c(Cl)cncc2Cl)c1=O,0.0263 µM,,,,,,
CCn1nc(-c2cccc(-c3ccc(C(N)=O)cc3)c2)cc(NC(=O)Nc2c(Cl)cncc2Cl)c1=O,0.0002 µM,,,,0.12 µM,,
CCn1nc(-c2cccc(-c3cc(C(=O)NC4CC4)cc(C(=O)NC4CC4)c3)c2)cc(NC(=O)Nc2c(Cl)cncc2Cl)c1=O,0.0004 µM,0.324 µM,> 1 µM,> 1 µM,,,inhibition in vivo at 0.025 mg/kg (Rattus norvegicus [4]): 54%; inhibition in vivo at 0.3 mg/kg (Rattus norvegicus [10]): 27%
CCn1nc(-c2cccc(-c3cccc(C(=O)O)c3)c2)cc(NC(=O)Nc2c(Cl)cncc2Cl)c1=O,0.00217 µM,0.017 µM,0.222 µM,0.27 µM,,9%,
CCn1nc(-c2cccc(-c3cc(C#N)cc(C(=O)NC4CC4)c3)c2)cc(NC(=O)Nc2c(Cl)cncc2Cl)c1=O,0.00019 µM,0.634 µM,> 1 µM,> 1 µM,,,
CCn1nc(-c2cccc(-c3cccc(CC(=O)O)c3)c2)cc(NC(=O)Nc2c(Cl)cncc2Cl)c1=O,0.00054 µM,0.005 µM,0.263 µM,0.434 µM,0.19 µM,56%,inhibition in vivo at 1 mg/kg (Rattus norvegicus [5]): 16%; inhibition in vivo at 1 mg/kg (Rattus norvegicus [11]): 66%
